Laboratory results reported in ChEMBL document CHEMBL2176911 (J Med Chem, 2012).
Calls of active or inactive are those of the source. The calls are words filed in the database; no cut-off is given here.

Legend:
[1] = biological target: Dual specificity tyrosine-phosphorylation-regulated kinase 1A (Rattus norvegicus, UniProt Q63470); test: Inhibition of rat DYRK1A isolated from brain using KKISGRLSPIMTEQ as substrate and [gamma33P]ATP after 30 mins by scintillation counting
Casein kinase II = Casein kinase II (Homo sapiens, UniProt P19784+P67870+P68400); test: Inhibition of human recombinant CK2 using RRREDEESDDEE as substrate and [gamma33P]ATP after 30 mins by scintillation counting; type: protein-complex assay
In short: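 Purified recombinant kinase from a 26-enzyme panel, with inhibitor tested at various concentrations. IC50 in μM calculated from dose–response curves.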

[2] = biological target: Cyclin-dependent kinase 7/ cyclin H (Homo sapiens, UniProt P50613); test: Inhibition of human recombinant CDK7/cyclin H expressed in insect cell using YSPTSPSYSPTSPSYSPTSPSKKKK as substrate and [gamma33P]ATP after 30 mins by scintillation counting
In short: (§1)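 Panel of purified kinases (recombinant from several species plus native enzymes), each assayed radiometrically over a range of inhibitor concentrations; IC50 in μM calculated from the dose-response curves.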

[3] = biological target: Dual specificity protein kinase CLK1 (Mus musculus, UniProt P22518); test: Inhibition of mouse recombinant GST-tagged CLK1 expressed in Escherichia coli using GRSRSRSRSRSR as substrate and [gamma33P]ATP after 30 mins by scintillation counting; in short: as §1
[4] = biological target: Dual specificity tyrosine-phosphorylation-regulated kinase 1A (Rattus norvegicus) (UniProt Q63470); test: Inhibition of DYRK1A in CD Sprague-Dawley rat brain assessed as inhibition of human APP-induced neurodegeneration after 3 hrs by fluorescence microscopic analysis
HT-22 [5] = test: Inhibition of GSK3 in mouse HT22 cells at 10 uM after 4 hrs; type: cell-based
[6] = biological target: Dual specificity tyrosine-phosphorylation-regulated kinase 1A (Mus musculus) (UniProt Q61214); test: Inhibition of DYRK1A in mouse HT22 cells at 10 uM after 4 hrs; type: cell-based; details: HT-22
[7] = biological target: 1-phosphatidylinositol 3-phosphate 5-kinase (Mus musculus) (UniProt Q9Z1T6); test: Binding affinity to phosphatidylinositol-3-phosphate 5-kinase type 3 in mouse brain homogenate by Western blot analysis; type: tissue-based
In short: (§2)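 Bead pull-down from HT22 cell or mouse brain extracts, with ethanolamine beads lacking ligand as control. Specificity was tested by adding excess free inhibitor to the extracts before binding.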

[8] = biological target: Casein kinase II subunit beta (Mus musculus) (UniProt P67871); test: Binding affinity to CK2 beta subunit in mouse brain homogenate by Western blot analysis; type: tissue-based; in short: as §2
Mus musculus = organism: Mus musculus; test: Binding affinity to GSK3beta1 in mouse brain homogenate by Western blot analysis; type: tissue-based; in short: as §2
HT-22 [9] = test: Binding affinity to GSK3beta2 in mouse HT22 cell lysate by Western blot analysis; type: cell-free; in short: as §2
HT-22 [10] = test: Binding affinity to GSK3beta1 in mouse HT22 cell lysate by Western blot analysis; type: cell-free; in short: as §2
[11] = biological target: Glycogen synthase kinase-3 alpha (Mus musculus) (UniProt Q2NL51); test: Binding affinity to GSK3alpha in mouse HT22 cell lysate by Western blot analysis; type: cell-free; details: HT-22; in short: as §2
[12] = biological target: Dual specificity tyrosine-phosphorylation-regulated kinase 1A (Mus musculus) (UniProt Q61214); test: Binding affinity to DYRK1A in mouse HT22 cell lysate by Western blot analysis; type: cell-free; details: HT-22; in short: as §2
[13] = biological target: Casein kinase II subunit alpha (Mus musculus, UniProt Q60737); test: Binding affinity to CSNK2A1 in mouse brain homogenate after 3 hrs by competition affinity chromatographic analysis; type: tissue-based
In short: (§3)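 Mouse brain lysate applied to a KinAffinity matrix of mixed immobilized broad-spectrum kinase inhibitors at highest loading density, with increasing concentrations of free inhibitor added. […] Separate titrations of the immobilized ligands gave BC50 values.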

[14] = biological target: Dual specificity tyrosine-phosphorylation-regulated kinase 1A (Mus musculus, UniProt Q61214); test: Binding affinity to DYRK1A in mouse brain homogenate after 3 hrs by competition affinity chromatographic analysis; type: tissue-based; in short: as §3
[15] = biological target: T1, Glycogen synthase kinase-3 alpha (Homo sapiens, UniProt P49840); test: Binding affinity to GSK3A
[16] = biological target: Homeodomain-interacting protein kinase 3 (Homo sapiens, UniProt Q9H422); test: Binding affinity to HIPK3
[17] = biological target: Interleukin-1 receptor-associated kinase 1 (Homo sapiens, UniProt P51617); test: Binding affinity to IRAK1
[18] = biological target: Homeodomain-interacting protein kinase 1 (Homo sapiens, UniProt Q86Z02); test: Binding affinity to HIPK1
[19] = biological target: Dual specificity tyrosine-phosphorylation-regulated kinase 3 (Homo sapiens) (UniProt O43781); test: Inhibition of human recombinant GST-tagged DYRK3 expressed in Escherichia coli using KKISGRLSPIMTEQ as substrate at 1 uM after 30 mins
[20] = biological target: Dual specificity tyrosine-phosphorylation-regulated kinase 3 (Homo sapiens) (UniProt O43781); test: Inhibition of human recombinant GST-tagged DYRK3 expressed in Escherichia coli using KKISGRLSPIMTEQ as substrate at 10 uM after 30 mins
[21] = biological target: T2, Dual specificity tyrosine-phosphorylation-regulated kinase 2 (Homo sapiens) (UniProt Q92630); test: Inhibition of human recombinant GST-tagged DYRK2 expressed in Escherichia coli using KKISGRLSPIMTEQ as substrate at 10 uM after 30 mins
T2 sequence (whole entry): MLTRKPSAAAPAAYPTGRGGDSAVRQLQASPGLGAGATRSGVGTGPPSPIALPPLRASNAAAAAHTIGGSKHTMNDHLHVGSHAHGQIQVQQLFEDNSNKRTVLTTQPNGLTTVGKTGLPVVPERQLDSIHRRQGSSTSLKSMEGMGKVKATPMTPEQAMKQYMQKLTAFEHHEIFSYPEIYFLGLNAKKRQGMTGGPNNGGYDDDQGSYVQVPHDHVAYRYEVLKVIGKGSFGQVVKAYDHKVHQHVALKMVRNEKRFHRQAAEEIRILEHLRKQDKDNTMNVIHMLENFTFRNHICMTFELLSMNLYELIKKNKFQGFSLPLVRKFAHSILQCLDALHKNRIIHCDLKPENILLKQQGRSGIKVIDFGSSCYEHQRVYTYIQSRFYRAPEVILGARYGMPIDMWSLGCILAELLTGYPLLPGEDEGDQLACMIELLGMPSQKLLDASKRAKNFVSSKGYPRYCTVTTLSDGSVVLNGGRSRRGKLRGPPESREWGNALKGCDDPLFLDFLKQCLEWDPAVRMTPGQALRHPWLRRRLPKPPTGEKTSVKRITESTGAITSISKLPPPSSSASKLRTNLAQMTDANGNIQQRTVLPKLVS

[22] = Inhibition of Leishmania major recombinant CK1 expressed in Escherichia coli using RRKHAAIGpSAYSITA as substrate and [gamma33P]ATP after 30 mins by scintillation counting; in short: as §1
[23] = biological target: Glycogen synthase kinase-3 (Sus scrofa, UniProt B2LUN4+I6LNT8); test: Inhibition of pig GSK3alpha/beta isolated from brain using YRRAAVPPSPSLSRHSSPHQ-phosphoS-EDEEE as substrate and [gamma33P]ATP after 30 mins by scintillation counting; in short: as §1
[24] = biological target: T1, Glycogen synthase kinase-3 alpha; test: Inhibition of human recombinant GSK3alpha expressed in insect cells using YRRAAVPPSPSLSRHSSPHQ-phosphoS-EDEEE as substrate and [gamma33P]ATP after 30 mins by scintillation counting
[25] = biological target: Mitogen-activated protein kinase 1 (Rattus norvegicus, UniProt P63086); test: Inhibition of rat recombinant ERK2 using Ets1 as substrate and [gamma33P]ATP as substrate after 30 mins by scintillation counting; in short: as §1
Chain of Mitogen-activated protein kinase 1 (P63086 whole entry): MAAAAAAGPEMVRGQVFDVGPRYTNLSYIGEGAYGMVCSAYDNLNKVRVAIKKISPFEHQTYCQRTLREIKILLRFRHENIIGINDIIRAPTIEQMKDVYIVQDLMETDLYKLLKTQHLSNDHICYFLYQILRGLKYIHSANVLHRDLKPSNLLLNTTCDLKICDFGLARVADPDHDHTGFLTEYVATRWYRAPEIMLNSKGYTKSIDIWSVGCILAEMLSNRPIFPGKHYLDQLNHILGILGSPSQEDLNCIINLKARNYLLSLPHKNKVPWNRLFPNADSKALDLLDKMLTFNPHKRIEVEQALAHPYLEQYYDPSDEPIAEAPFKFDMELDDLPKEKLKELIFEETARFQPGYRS

T1 sequence (P49840 whole entry): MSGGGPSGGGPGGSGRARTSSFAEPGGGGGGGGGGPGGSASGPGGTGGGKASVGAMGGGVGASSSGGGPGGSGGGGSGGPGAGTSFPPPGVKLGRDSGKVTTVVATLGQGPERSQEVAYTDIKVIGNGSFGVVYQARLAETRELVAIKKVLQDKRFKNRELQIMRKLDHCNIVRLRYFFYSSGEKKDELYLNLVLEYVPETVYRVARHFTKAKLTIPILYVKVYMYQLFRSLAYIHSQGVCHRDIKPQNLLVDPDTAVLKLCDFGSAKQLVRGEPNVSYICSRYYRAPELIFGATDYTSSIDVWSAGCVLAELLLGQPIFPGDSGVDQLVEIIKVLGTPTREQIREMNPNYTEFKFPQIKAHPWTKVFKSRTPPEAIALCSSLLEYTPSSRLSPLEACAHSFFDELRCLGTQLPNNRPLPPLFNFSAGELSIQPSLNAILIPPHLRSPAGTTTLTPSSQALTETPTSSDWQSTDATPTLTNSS
Chain of Dual specificity tyrosine-phosphorylation-regulated kinase 3 (Homo sapiens) (O43781 whole entry): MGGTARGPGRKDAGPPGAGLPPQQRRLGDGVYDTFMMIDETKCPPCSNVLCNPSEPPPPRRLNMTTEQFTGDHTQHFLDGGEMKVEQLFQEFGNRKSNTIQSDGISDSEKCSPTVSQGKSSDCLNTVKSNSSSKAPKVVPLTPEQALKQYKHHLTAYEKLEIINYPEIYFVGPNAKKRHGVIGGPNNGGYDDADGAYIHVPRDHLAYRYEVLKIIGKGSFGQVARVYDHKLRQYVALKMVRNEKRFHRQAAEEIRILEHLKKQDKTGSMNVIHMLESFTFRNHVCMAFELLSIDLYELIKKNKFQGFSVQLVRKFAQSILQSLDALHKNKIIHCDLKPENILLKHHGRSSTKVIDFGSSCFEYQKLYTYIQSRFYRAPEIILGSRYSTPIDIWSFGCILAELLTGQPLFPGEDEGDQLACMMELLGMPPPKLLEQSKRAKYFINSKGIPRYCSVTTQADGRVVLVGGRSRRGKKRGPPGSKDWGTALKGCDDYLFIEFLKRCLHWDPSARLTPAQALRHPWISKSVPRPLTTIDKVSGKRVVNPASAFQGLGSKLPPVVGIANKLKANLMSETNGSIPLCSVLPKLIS
Chain of Casein kinase II subunit beta (Mus musculus) (P67871 whole entry): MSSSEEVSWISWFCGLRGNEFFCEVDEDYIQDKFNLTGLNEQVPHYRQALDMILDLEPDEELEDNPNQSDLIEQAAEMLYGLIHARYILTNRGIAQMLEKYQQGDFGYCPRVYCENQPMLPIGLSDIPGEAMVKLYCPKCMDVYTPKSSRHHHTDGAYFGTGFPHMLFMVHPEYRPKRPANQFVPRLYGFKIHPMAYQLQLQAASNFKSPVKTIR
Chain of Casein kinase II (P67870 whole entry): as the sequence (P67871 whole entry) above
Chain of Casein kinase II (P68400 whole entry): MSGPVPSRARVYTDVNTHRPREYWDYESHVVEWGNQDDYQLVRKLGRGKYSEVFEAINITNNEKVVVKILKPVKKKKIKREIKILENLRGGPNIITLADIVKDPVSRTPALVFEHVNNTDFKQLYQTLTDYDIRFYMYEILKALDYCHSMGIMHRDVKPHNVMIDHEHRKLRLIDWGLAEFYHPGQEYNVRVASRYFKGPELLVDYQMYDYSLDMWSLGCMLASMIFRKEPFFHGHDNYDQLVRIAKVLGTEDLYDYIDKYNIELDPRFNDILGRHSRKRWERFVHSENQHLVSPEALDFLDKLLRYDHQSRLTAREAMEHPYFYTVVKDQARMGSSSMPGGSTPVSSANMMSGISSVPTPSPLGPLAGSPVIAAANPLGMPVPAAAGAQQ
Chain of Casein kinase II (P19784 whole entry): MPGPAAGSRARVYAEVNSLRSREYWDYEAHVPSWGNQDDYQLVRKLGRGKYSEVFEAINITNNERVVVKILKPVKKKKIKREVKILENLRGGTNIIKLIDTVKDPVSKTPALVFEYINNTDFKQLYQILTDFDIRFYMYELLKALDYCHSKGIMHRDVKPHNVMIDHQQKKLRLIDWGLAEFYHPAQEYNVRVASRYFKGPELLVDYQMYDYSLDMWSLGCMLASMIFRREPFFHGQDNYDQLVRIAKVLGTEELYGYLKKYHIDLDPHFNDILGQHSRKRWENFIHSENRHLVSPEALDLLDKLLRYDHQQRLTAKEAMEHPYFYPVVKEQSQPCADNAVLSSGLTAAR
Chain of Dual specificity protein kinase CLK1 (P22518 whole entry): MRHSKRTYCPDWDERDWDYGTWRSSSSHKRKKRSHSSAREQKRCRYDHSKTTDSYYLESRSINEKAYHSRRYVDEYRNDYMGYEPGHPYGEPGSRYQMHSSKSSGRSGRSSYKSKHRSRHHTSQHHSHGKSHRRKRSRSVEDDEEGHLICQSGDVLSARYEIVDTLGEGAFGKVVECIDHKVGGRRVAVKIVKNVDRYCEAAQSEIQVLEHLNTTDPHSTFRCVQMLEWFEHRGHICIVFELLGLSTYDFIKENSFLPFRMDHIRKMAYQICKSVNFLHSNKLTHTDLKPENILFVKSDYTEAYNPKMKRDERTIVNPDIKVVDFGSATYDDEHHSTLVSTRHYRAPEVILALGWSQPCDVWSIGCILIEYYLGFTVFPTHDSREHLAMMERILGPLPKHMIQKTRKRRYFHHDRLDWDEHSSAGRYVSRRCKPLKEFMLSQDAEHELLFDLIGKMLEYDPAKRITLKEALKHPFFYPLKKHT
Chain of Cyclin-dependent kinase 7/ cyclin H (P51946 whole entry): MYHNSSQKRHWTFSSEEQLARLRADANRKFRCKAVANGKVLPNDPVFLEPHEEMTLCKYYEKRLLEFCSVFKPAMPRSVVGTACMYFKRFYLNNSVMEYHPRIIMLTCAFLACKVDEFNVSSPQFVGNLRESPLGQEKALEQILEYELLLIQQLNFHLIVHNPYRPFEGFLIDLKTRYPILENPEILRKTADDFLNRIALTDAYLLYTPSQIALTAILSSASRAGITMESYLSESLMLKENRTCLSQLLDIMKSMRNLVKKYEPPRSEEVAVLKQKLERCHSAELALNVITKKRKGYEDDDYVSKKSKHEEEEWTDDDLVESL
Chain of Cyclin-dependent kinase 7/ cyclin H (P50613 whole entry): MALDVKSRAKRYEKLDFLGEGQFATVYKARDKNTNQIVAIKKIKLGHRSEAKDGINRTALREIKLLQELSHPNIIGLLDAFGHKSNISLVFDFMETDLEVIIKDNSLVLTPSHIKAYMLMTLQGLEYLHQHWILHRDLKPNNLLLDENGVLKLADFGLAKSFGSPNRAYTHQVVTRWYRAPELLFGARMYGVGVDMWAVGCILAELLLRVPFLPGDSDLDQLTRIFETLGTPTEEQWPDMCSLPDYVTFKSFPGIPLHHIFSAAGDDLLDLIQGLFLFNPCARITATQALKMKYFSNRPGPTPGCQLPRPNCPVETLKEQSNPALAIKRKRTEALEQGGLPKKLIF
Chain of Casein kinase II subunit alpha (Q60737 whole entry): as the sequence (P68400 whole entry) above, with G335S, S337T, P340A, P378S, M381I counted along it
Chain of Interleukin-1 receptor-associated kinase 1 (P51617 whole entry): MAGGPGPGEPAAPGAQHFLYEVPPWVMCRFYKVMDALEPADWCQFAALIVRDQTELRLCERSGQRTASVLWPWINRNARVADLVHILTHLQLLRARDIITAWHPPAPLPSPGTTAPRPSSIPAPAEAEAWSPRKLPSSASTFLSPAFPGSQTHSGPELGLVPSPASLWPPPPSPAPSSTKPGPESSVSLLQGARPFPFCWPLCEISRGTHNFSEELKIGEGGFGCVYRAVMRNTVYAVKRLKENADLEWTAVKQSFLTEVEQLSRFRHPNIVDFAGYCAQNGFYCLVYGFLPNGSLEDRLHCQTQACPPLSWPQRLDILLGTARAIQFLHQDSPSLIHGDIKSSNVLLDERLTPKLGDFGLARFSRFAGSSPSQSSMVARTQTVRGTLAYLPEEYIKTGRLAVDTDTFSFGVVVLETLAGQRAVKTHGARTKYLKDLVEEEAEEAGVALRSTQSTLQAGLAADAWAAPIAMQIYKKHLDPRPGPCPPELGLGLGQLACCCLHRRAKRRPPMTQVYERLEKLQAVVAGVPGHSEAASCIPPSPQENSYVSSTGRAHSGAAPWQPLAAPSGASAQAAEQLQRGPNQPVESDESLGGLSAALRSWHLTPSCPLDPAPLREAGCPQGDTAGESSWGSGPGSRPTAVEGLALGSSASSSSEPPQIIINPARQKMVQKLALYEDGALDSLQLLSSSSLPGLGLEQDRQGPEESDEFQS

## O=C1NC(Nc2ccccc2)=N/C1=C\c1ccc2c(c1)OCO2
[1]
  IC50: 10 nM
Casein kinase II
  IC50: 320 nM
[2]
  IC50: > 10000 nM
[3]
  IC50: 71 nM
[4]
  inhibition: Dose-dependent effect
HT-22 [5]
  inhibition: inactive
[6]
  inhibition: Active
[7]
  Activity: Active
[8]
  Activity: Active
Mus musculus
  Activity: Active
HT-22 [9]
  Activity: Active
HT-22 [10]
  Activity: Active
[11]
  Activity: Active
[12]
  Activity: Active
[13]
  Kd(free): 326 nM
[14]
  Kd(free): 65 nM
[15]
  Kd: 550 nM
[16]
  Kd: 230 nM
[17]
  Kd: 930 nM
[18]
  Kd: 320 nM
[19]
  inhibition: Active
[20]
  inhibition: Active
[21]
  inhibition: Active
[22]
  IC50: ≥ 10000 nM
[23]
  IC50: 410 nM
[24]
  IC50: 210 nM
[25]
  IC50: > 30000 nM
